We go through 4 compounds from ChEMBL document CHEMBL5096209, “Structure-Activity Studies of 3,9-Diazaspiro[5.5]undecane-Based γ-Aminobutyric Acid Type A Receptor Antagonists with Immunomodulatory Effect” (J Med Chem, 2021).

For assay [1], the target named is T1, Gamma-aminobutyric acid receptor subunit alpha-1/beta-2/delta (Homo sapiens, UniProt O14764+P14867+P47870).
T1 sequence (P14867 whole entry): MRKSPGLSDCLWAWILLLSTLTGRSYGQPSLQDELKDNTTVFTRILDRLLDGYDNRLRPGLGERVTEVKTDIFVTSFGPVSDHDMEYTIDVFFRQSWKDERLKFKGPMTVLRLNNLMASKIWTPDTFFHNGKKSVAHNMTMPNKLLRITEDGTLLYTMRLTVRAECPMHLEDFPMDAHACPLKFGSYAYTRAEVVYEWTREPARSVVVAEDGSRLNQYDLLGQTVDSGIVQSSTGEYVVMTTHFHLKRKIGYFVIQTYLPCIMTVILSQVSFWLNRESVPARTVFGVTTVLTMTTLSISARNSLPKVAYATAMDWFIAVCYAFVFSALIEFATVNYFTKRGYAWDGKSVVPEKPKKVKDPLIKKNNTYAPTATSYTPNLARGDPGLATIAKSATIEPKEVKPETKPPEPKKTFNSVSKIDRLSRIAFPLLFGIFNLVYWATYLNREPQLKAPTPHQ
T1 sequence (P47870 whole entry): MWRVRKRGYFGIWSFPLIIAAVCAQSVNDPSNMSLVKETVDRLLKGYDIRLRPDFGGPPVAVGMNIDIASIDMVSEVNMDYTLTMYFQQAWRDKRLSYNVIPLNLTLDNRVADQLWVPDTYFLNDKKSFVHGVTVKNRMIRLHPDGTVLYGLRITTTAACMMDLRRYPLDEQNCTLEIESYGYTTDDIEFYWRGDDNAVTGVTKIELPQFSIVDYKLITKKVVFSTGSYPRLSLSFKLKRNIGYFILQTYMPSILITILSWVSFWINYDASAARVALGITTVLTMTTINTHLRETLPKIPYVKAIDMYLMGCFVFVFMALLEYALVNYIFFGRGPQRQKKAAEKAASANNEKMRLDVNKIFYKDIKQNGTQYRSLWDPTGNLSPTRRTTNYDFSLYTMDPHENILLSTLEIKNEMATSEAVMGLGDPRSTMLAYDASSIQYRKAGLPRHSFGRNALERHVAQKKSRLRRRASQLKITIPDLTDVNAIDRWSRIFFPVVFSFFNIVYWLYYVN
T1 sequence (O14764 whole entry): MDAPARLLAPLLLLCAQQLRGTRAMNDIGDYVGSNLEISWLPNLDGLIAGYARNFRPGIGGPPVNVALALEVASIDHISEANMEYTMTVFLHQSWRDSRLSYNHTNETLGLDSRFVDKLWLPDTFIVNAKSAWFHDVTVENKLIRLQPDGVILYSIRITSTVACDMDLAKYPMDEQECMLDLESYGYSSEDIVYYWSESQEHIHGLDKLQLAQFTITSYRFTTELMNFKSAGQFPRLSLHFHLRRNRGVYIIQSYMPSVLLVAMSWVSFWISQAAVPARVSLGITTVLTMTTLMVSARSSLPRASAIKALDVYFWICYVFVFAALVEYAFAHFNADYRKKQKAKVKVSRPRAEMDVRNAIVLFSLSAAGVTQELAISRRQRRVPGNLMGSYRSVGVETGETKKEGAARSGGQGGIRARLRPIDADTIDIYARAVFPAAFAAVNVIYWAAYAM
The experiment in a line: Antagonist activity at recombinant human alpha1beta2delta GABAA receptor expressed in HEK293 Flp-In cells by FMP assay. The assay is classed as cell-based, Flp-In-293. Summed up:
(§1)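 HEK293 Flp-In cells stably expressing human δ subunit, transiently transfected with human α and β subunits (1:1) to form αβδ receptors. Read-out is the FLIPR membrane potential dye ΔRFU, baseline to peak/plateau, with GABA EC80 as agonist. Four-parameter fit of concentration–inhibition curves gives IC50, from at least three independent experiments.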

In assay [2] the test system is GABAA receptor α4β2δ (human). The experiment in a line: Antagonist activity at recombinant human alpha4beta2delta GABAA receptor expressed in HEK293 Flp-In cells by FMP assay.
For assay [3], the target named is T2, GABA A receptor alpha-3/beta-2/gamma-2 (Homo sapiens, UniProt P18507+P34903+P47870).
T2 sequence (P47870 whole entry): T1 sequence (P47870 whole entry)
T2 sequence (P18507 whole entry): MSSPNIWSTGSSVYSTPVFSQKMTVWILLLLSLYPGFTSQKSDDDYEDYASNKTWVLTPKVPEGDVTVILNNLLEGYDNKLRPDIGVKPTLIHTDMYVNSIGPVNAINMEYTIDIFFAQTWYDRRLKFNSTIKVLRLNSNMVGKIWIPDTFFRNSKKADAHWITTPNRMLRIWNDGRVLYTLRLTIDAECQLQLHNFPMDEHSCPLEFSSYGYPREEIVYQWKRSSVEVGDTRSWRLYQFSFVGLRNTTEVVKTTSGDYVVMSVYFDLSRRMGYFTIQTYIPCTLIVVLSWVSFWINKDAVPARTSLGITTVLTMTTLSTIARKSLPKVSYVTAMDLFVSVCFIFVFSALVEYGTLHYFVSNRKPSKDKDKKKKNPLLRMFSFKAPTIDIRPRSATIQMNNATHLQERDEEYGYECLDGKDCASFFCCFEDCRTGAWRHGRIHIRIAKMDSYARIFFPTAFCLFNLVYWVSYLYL
T2 sequence (P34903 whole entry): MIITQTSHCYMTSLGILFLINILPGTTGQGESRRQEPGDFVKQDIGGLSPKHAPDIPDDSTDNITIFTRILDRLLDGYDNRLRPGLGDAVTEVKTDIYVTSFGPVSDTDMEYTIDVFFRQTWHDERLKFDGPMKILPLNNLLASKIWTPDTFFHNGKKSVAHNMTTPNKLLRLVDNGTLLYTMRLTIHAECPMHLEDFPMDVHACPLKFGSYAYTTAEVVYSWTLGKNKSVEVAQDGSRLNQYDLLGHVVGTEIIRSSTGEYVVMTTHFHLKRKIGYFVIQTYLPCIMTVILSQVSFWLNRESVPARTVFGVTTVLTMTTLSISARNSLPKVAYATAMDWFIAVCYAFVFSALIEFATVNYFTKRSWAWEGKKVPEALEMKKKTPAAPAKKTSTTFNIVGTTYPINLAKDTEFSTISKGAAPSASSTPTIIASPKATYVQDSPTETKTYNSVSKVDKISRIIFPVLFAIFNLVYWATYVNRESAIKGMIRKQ
Description: Antagonist activity at human alpha3beta2gamma2 GABAA receptor expressed in HEKcells by FMP assay. The assay is classed as cell-based, HEK. Summed up:
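Human αβγ2 receptors in HEK293 cells: α1β2γ2 stably expressed, other αβγ2 subtypes transiently transfected into HEK293 Flp-In background cells (α:β:γ 1:1:2). FLIPR membrane potential assay with ΔRFU baseline to peak/plateau and GABA EC80 as agonist. IC50 from a four-parameter fit, at least three independent experiments.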

Assay [4] concerns the target T1, Gamma-aminobutyric acid receptor subunit alpha-1/beta-2/delta. Description: Antagonist activity at human alpha1beta2delta GABAA receptor expressed in HEK293 Flp-In cells by FMP assay. The assay is classed as cell-based, Flp-In-293. The method, boiled down:
as §1

[5] abbreviates: Homo sapiens, Flp-In-293, read-out: pIC50 (converted).

As to `O=C(Nc1cccc(C(=O)N2CCC3(CCNCC3)CC2)c1)c1cccs1`, the IC50 was 0.245 µM in assay [1] (read-out: pIC50 (converted)); 0.0676 µM in assay [2] (setting [5]); 0.068 µM in assay [2] (flp-in-293); 0.079 µM in assay [3]; 0.0794 µM in assay [3] (read-out: pIC50 (converted)).
With `Cc1cccc(C(=O)N2CCC3(CCNCC3)CC2)c1`, the results for the IC50 in assay [4] and in assay [4] (read-out: pIC50 (converted)) were 4.95 µM and 4.9 µM, respectively.
In the same order, the values of `Cc1ccc(C(=O)N2CCC3(CCNCC3)CC2)cc1` are 13.2 µM and 13.2 µM.
Take `CC(=O)Nc1cccc(C(=O)N2CCC3(CCNCC3)CC2)c1`: the IC50 in assay [1] was 6.68 µM; in assay [1] (read-out: pIC50 (converted)), 6.76 µM; in assay [2] (setting [5]) it was 0.363 µM; in assay [2] (flp-in-293) it was 0.36 µM; in assay [3], 0.29 µM; in assay [3] (read-out: pIC50 (converted)) it was 0.288 µM.
